This note sets out measurements from ChEMBL document CHEMBL4000205, “Synthesis and molecular modelling studies of phenyl linked oxadiazole-phenylhydrazone hybrids as potent antileishmanial agents” (Eur J Med Chem, 2017).

Molecules are shown by their SMILES. pIC50: −log10 of the molar value.

Data set [1] relates to Leishmania major. The experiment in a line: Antileishmanial activity against promastigote form of Leishmania major JISH118 infected in human THP1 cells by Giemsa staining. The data set is classed as functional, cell-based. The following applies: JISH118, THP-1. The procedure, abridged: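 THP-1 cells grown in RPMI-1640 with 1% L-glutamine and 10% HIFBS, seeded at 5.0 x 10^4 macrophages/well and made adherent with PMA for 3 days at 37 °C, 5% CO2. Infected with stationary-stage L. major promastigotes (cultured at 26°C in Schneider's medium) at macrophage:parasite 1:5, held at 34 °C for 48 h. Extracellular parasites washed out, compounds added at various concentrations. Activity from % infected cells versus untreated after methanol fixation and Giemsa staining; triplicate.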

The test system of data set [2] is U-937. The experiment in a line: Cytotoxicity against human U937 cells up to 50 uM. The data set is classed as cell-based.
For data set [3], the system named is THP-1. The data set is described as follows: Cytotoxicity against human THP1 cells. The data set is classed as cell-based.
A short description of data set [4]: Selectivity index, ratio of IC50 for human THP1 cells to IC50 for promastigote form of Leishmania major JISH118 infected in human THP1 cells. The class given is toxicity, cell-based. The conditions noted are these: read-out: Ratio IC50. The method, boiled down: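 Selectivity index taken as the IC50 in THP-1 cells divided by the antileishmanial IC50 from infected THP-1 macrophages.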

The test system of data set [5] is Leishmania major. The data set is described as follows: Potency index, ratio of pentamidine IC50 to test compound IC50 for promastigote form of Leishmania major JISH118 infected in human THP1 cells. The class given is functional.
In data set [6] the test system is U-937. The data set is described as follows: Cytotoxicity against human U937 cells. The class given is cell-based.

What is called pIC50 is −log10 of the IC50, conventionally taken in molar units. Take `COc1ccccc1-c1nnc(-c2ccc(C(=O)N/N=C/c3cccc(C)c3)cc2)o1`: the pIC50 in data set [1] is 4.40. Further, the Activity result in data set [2] is reported as “Non-Toxic”.
`COc1ccccc1-c1nnc(-c2ccc(C(=O)N/N=C/c3ccc(O)cc3)cc2)o1`: the values for the negative-log IC50 (pIC50) in data set [3] and in data set [1] were 3.58 and 5.13, respectively. In data set [2], the Activity result is on record as “Non-Toxic”. The selectivity ratio in data set [4] was 35.
On to `COc1ccccc1-c1nnc(-c2ccc(C(=O)N/N=C/c3ccncc3)cc2)o1`, for which the results for the pIC50 in data set [3] and in data set [1] were 3.76 and 4.41, respectively. The Activity entry in data set [2] is “Non-Toxic”. In addition, the selectivity ratio in data set [4] stood at 4.5.
Take `COc1ccccc1-c1nnc(-c2ccc(C(=O)N/N=C/c3cccnc3)cc2)o1`: the negative-log IC50 (pIC50) was 3.78 in data set [3] and 4.33 in data set [1]. Besides, the Activity entry in data set [2] is listed as “Non-Toxic”. For the same molecule, the selectivity ratio in data set [4] turned out to be 3.6.
Consider `COc1ccccc1-c1nnc(-c2ccc(C(=O)N/N=C/c3ccc(Cl)cc3)cc2)o1`, for which the negative-log IC50 (pIC50) in data set [1] is 4.47. The Activity result in data set [2] was “Non-Toxic”.
On to `COc1ccccc1-c1nnc(-c2ccc(C(=O)N/N=C/c3ccccc3[N+](=O)[O-])cc2)o1`, for which the pIC50 in data set [3] was 3.79; in data set [1], 4.19. In addition, the Activity entry in data set [2] is recorded as “Non-Toxic”. In addition, in data set [4], the selectivity ratio came to 2.5.
In data set [1], `COc1ccccc1-c1nnc(-c2ccc(C(=O)N/N=C/c3cccc(Cl)c3)cc2)o1` gave a negative logarithm of the IC50 (pIC50) of 4.68. Moreover, the Activity result in data set [2] is given as “Non-Toxic”.
Consider `COc1ccccc1-c1nnc(-c2ccc(C(=O)N/N=C/c3ccc(O)c(O)c3)cc2)o1`, for which the pIC50 in data set [3] is 4.00; in data set [1], 6.02. In addition, the Activity result in data set [2] is reported as “Non-Toxic”. Also, the selectivity ratio in data set [4] came to 105. Also, in data set [5], the “Ratio IC50” value is recorded as 7.
Take `COc1ccccc1-c1nnc(-c2ccc(C(=O)N/N=C/c3ccccn3)cc2)o1`: the values for the pIC50 in data set [3], in data set [6] and in data set [1] were 4.17, 4.16 and 5.04, respectively. For the same molecule, in data set [4], the selectivity ratio turned out to be 7.4.
In the case of `COc1ccccc1-c1nnc(-c2ccc(C(=O)N/N=C/c3ccccc3F)cc2)o1`, the figures for the pIC50 in data set [3] and in data set [1] were 3.50 and 5.29, respectively. In data set [2], the Activity result is listed as “Non-Toxic”. The selectivity ratio in data set [4] was found to be 60.4.
The corresponding values for `COc1ccccc1-c1nnc(-c2ccc(C(=O)N/N=C/c3ccc(F)cc3)cc2)o1` are 3.37, 4.85, “Non-Toxic” and 30.1.
As to `COc1ccccc1-c1nnc(-c2ccc(C(=O)N/N=C/c3ccc([N+](=O)[O-])cc3)cc2)o1`, the pIC50 in data set [3] was 3.69; in data set [1], 4.25. Also, the Activity result in data set [2] is “Non-Toxic”. The selectivity ratio in data set [4] was 3.6.
In the case of `COc1ccccc1-c1nnc(-c2ccc(C(=O)N/N=C/c3c(O)cc(O)cc3O)cc2)o1`, the pIC50 was 4.91 in data set [3], 4.82 in data set [6] and 5.32 in data set [1]. Moreover, the selectivity ratio in data set [4] is 2.6.
Turning to `COc1ccccc1-c1nnc(-c2ccc(C(=O)N/N=C/c3ccccc3O)cc2)o1`, the pIC50 in data set [3] was 3.68; in data set [1], 5.38. Further, in data set [2], the Activity result is “Non-Toxic”. For the same molecule, the selectivity ratio in data set [4] worked out at 50.
For the molecule `COc1ccccc1-c1nnc(-c2ccc(C(=O)N/N=C/c3ccc(Cl)cc3Cl)cc2)o1`, the negative-log IC50 (pIC50) is 4.10 in data set [3], 4.12 in data set [6] and 5.29 in data set [1]. In addition, the selectivity ratio in data set [4] came to 15.4.
`COc1ccccc1-c1nnc(-c2ccc(C(=O)N/N=C/c3cccc(F)c3)cc2)o1`: the pIC50 in data set [3] was 3.45; in data set [1], 5.20. Further, in data set [2], the Activity entry was “Non-Toxic”. The selectivity ratio in data set [4] was determined as 55.6.
`COc1ccccc1-c1nnc(-c2ccc(C(=O)N/N=C/c3ccc(C)cc3)cc2)o1`: the pIC50 in data set [1] is 4.53. In data set [2], the Activity entry is “Non-Toxic”.
The corresponding values for `COc1ccc(/C=N/NC(=O)c2ccc(-c3nnc(-c4ccccc4OC)o3)cc2)cc1` are 4.13 and “Non-Toxic”.
`COc1ccc(O)c(/C=N/NC(=O)c2ccc(-c3nnc(-c4ccccc4OC)o3)cc2)c1`: the negative logarithm of the IC50 (pIC50) in data set [3] was 3.52; in data set [1], 4.79. Further, the Activity result in data set [2] is listed as “Non-Toxic”. For the same molecule, the selectivity ratio in data set [4] amounted to 18.6.
`COc1cccc(/C=N/NC(=O)c2ccc(-c3nnc(-c4ccccc4OC)o3)cc2)c1`: the pIC50 in data set [1] is 4.10. The Activity result in data set [2] is given as “Non-Toxic”.
On to `COc1ccccc1-c1nnc(-c2ccc(C(=O)N/N=C/c3cc(O)ccc3O)cc2)o1`, for which the pIC50 in data set [3] is 4.00; in data set [1] it was 5.35. Also, the Activity entry in data set [2] is “Non-Toxic”. The selectivity ratio in data set [4] was 22.4.
In the case of `COc1ccccc1-c1nnc(-c2ccc(C(=O)N/N=C/c3ccccc3C)cc2)o1`, the negative-log IC50 (pIC50) in data set [1] was 4.47. Further, in data set [2], the Activity result is given as “Non-Toxic”.
As to `COc1ccccc1-c1nnc(-c2ccc(C(=O)N/N=C/c3cccc([N+](=O)[O-])c3)cc2)o1`, the values for the pIC50 in data set [3] and in data set [1] were 3.93 and 4.13, respectively. Moreover, the Activity result in data set [2] was “Non-Toxic”. Also, the selectivity ratio in data set [4] is 1.6.
Consider `COc1ccc(/C=N/NC(=O)c2ccc(-c3nnc(-c4ccccc4OC)o3)cc2)c(O)c1`, for which the results for the pIC50 in data set [3] and in data set [1] were 3.51 and 5.18, respectively. In data set [2], the Activity result is recorded as “Non-Toxic”. Also, in data set [4], the selectivity ratio was 46.6.
Turning to `COc1ccccc1-c1nnc(-c2ccc(C(=O)N/N=C/c3cccc(O)c3)cc2)o1`, the pIC50 in data set [3] was 3.40; in data set [1], 4.74. Besides, in data set [2], the Activity entry is “Non-Toxic”. The selectivity ratio in data set [4] stood at 22.
Consider `N=C(N)c1ccc(OCCCCCOc2ccc(C(=N)N)cc2)cc1` [PENTAMIDINE], for which the pIC50 in data set [3] was 5.11; in data set [6] it was 5.22. In addition, the selectivity ratio in data set [4] turned out to be 1.1.
Consider `COc1ccccc1-c1nnc(-c2ccc(C(=O)N/N=C/c3cccc(O)c3O)cc2)o1`, for which the pIC50 in data set [3] is 3.99; in data set [1], 5.85. In data set [2], the Activity result is reported as “Non-Toxic”. Besides, the selectivity ratio in data set [4] amounted to 72.6.
Take `COc1ccccc1-c1nnc(-c2ccc(C(=O)N/N=C/c3ccccc3Cl)cc2)o1`: the negative logarithm of the IC50 (pIC50) in data set [1] was 4.54. The Activity result in data set [2] is on record as “Non-Toxic”.
Consider `COc1ccccc1-c1nnc(-c2ccc(C(=O)N/N=C/c3ccc(O)cc3O)cc2)o1`, for which the pIC50 in data set [3] is 3.98; in data set [1], 5.42. The Activity result in data set [2] is given as “Non-Toxic”. Besides, the selectivity ratio in data set [4] was found to be 27.5.
Take `COc1ccc(/C=N/NC(=O)c2ccc(-c3nnc(-c4ccccc4OC)o3)cc2)cc1O`: the negative logarithm of the IC50 (pIC50) in data set [3] is 3.58; in data set [1], 5.19. The Activity entry in data set [2] was “Non-Toxic”. Also, in data set [4], the selectivity ratio worked out at 40.6.
On to `COc1ccccc1-c1nnc(-c2ccc(C(=O)N/N=C/c3cc(O)c(O)cc3O)cc2)o1`, for which the pIC50 in data set [3] is 5.27; in data set [6], 5.13; in data set [1] it was 6.01. Besides, in data set [4], the selectivity ratio stood at 5.5.
